In ChEMBL document CHEMBL1130173, “A model for binding of structurally diverse natural product inhibitors of protein phosphatases PP1 and PP2A” (J Med Chem, 1997):
pIC50: −log10 of the molar value. *1 amine or outer side, *2 acyl side, *3 side chain or, on linkers, in order; H or OH if unused. Where a SMILES comes first, the peptide text is derived from it. Bridges are numbered along the chain shown (N, C = ends). [ ]: non-standard residue; d: D form. Adda = CO[C@@H](Cc1ccccc1)[C@@H](C)/C=C(C)/C=C/[C@H](N[*:1])[C@H](C)C(=O)[*:2]; dAsp(3S-Me) = C[C@H](C(=O)[*:3])[C@@H](N[*:1])C(=O)[*:2]; d(γGlu) = O=C(O)[C@@H](CCC(=O)[*:2])N[*:1]; NMeDha = C=C(NC)C(=O)O

Assays:
[1] = target: T1, Serine-threonine protein phosphatase 2A regulatory subunit (Gallus gallus, UniProt Q8AWE3); assay: (§1) Observed inhibition activity of the compounds against protein phosphatases 2A (PP2A)
T1 sequence (Q8AWE3 whole entry): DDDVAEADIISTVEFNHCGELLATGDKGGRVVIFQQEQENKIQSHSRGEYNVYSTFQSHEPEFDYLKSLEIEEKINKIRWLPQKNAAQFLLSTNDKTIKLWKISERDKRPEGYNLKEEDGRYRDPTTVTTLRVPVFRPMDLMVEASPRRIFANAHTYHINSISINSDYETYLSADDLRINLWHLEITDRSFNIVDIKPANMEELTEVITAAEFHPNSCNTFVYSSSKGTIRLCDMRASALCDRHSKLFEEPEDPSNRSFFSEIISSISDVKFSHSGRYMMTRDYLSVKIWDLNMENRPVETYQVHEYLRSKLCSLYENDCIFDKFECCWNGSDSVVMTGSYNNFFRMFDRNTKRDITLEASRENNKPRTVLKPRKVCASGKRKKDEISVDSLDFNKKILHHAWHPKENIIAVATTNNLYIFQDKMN
How it was run: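 Commercial PP2A (e.g. 3 mU) in MOPS/2-mercaptoethanol/MgCl2/albumin dilution buffer. Preincubated 10 min with inhibitor at pH 8.0 Tris-HCl. Reaction started with KR-pT-IRR phosphopeptide (0.2 mM stock), 60 min at 22 °C. Released phosphate measured by malachite green at 650 nm after 20 min development; IC50 from inhibition curves.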

[2] = target: T1, Serine-threonine protein phosphatase 2A regulatory subunit; assay: Inhibition activity against protein phosphatase 2A (PP2A), activity taken from literature
[3] = target: T1, Serine-threonine protein phosphatase 2A regulatory subunit; assay: Observed inhibition activity against protein phosphatase 2A (PP2A)
[4] = target: T2, Serine/threonine-protein phosphatase 2A 55 kDa regulatory subunit B alpha isoform (Homo sapiens, UniProt P63151); assay: as §1
T2 sequence (P63151 whole entry): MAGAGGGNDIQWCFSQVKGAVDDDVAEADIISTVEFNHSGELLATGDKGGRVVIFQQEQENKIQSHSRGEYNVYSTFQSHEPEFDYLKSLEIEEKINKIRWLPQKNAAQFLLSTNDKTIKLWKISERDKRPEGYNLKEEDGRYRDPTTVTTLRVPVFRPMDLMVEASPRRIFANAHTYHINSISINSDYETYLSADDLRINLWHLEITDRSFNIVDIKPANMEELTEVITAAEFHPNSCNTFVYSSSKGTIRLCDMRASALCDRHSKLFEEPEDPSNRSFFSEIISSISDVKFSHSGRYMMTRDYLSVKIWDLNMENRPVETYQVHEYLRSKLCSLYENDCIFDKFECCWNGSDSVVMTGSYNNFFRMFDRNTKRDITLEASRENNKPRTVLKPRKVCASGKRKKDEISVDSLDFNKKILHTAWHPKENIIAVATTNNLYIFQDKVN

Compound | pIC50 [1] | pIC50 [2] | pIC50 [3] | also measured
COC([C@H](OC(=O)C[C@@H](O)C1=C(C)C(=O)OC1=O)C(C)C)[C@H](O)CC(=O)[C@@H](C)[C@@H](O)CC[C@@H](C)[C@@H]1O[C@]2(CC[C@@H](C)[C@H](CC[C@H](C)C(C)=O)O2)CC[C@@H]1C (single isomer, unassigned) [TAUTOMYCIN] | 8.00 |  |  | 
CC=C1C(=O)N[C@@H](C(=O)O)[C@H](C)C(=O)N[C@@H](CCCNC(=N)N)C(=O)N[C@@H](/C=C/C(C)=C/[C@H](C)[C@H](Cc2ccccc2)OC)[C@H](C)C(=O)N[C@@H](C(=O)O)CCC(=O)N1C |  | 9.00 | 9.70 | 
C=C1C(=O)N[C@H](C)C(=O)N[C@@H](CC(C)C)C(=O)N[C@@H](C(=O)O)[C@H](C)C(=O)N[C@@H](CCCNC(=N)N)C(=O)N[C@@H](/C=C/C(C)=C/[C@H](C)[C@H](Cc2ccccc2)OC)[C@H](C)C(=O)N[C@@H](C(=O)O)CCC(=O)N1C [MICROCYSTIN-LR] (R[Adda][d(γGlu)][NMeDha][dA]L[dAsp(3S-Me)]-OH; lactam N-7) |  |  |  | pIC50 [4]: 10.19
COC[C@@H]([C@H](O)[C@H](O)C(=O)NCC[C@H](C)c1nc(/C=C/C[C@@H]2O[C@]3(C[C@@H](O)[C@@H]2C)O[C@H]([C@H](C[C@H](O)[C@H](C)[C@H](O)[C@H](C)/C=C(C)/C(C)=C/C=C/C(C)=C\C#N)OC)[C@H](OP(=O)(O)O)C3(C)C)co1)N(C)C [CALYCULIN A] | 8.14 |  |  | 
C=C1[C@@H](O)[C@@H]2O[C@]3(CC[C@H](/C=C/[C@@H](C)[C@@H]4CC(C)=C[C@@]5(O[C@H](C[C@@](C)(O)C(=O)O)CC[C@H]5O)O4)O3)CC[C@H]2O[C@@H]1[C@@H](O)C[C@H](C)[C@H]1O[C@@]2(CCCCO2)CC[C@H]1C [OKADAIC ACID] |  | 9.00 | 9.35 | 
COC[C@@H]([C@H](O)[C@H](O)C(=O)N[C@H](C)C[C@H](C)c1nc(/C=C/C[C@@H]2O[C@]3(C[C@@H](O)[C@@H]2C)O[C@H]([C@H](C[C@H](O)[C@H](C)[C@H](O)[C@H](C)/C=C(C)/C(C)=C/C=C/C(C)=C\C#N)OC)[C@H](OP(=O)(O)O)C3(C)C)co1)N(C)C [CALYCULIN] | 8.01 |  |  | 
